First the molecules themselves.
B1: tRNA (parent)
chain: GUUCCGUUGGCGUAAUGGUAACGCGUCUCCCUCCUAAGGAGAAGACUGCGGGUUCGAGUCCCGUACGGAACG

Yeast fitness data for 37 variants are collected here from the RNAGym collection of RNA variant scans (doi:10.1126/science.aae0568).

Fewer inactive variants are shown than the library holds.

This data set covers variants of B1. The experiment in a line: yeast fitness relative to wild type (ratio to wild type); higher = fitter; tRNA-Arg(CCU), competitive growth, 37 C, YPD. The gist of the method: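 For this measurement, the tRNA-Arg(CCU) gene was varied by chemical synthesis at a 3% per-site mutation rate across 69 sites, and each variant was placed at the native genomic locus in Saccharomyces cerevisiae. The pooled strains went through a 24-hour competition in YPD at 37°C in six parallel replicates, with amplicons from start and end populations read by 100-nucleotide paired-end sequencing. Darwinian fitness relative to wild type followed from the change in each genotype's frequency. Genotypes needed ≥ 100 starting reads, and estimates < 0.5 were set to 0.5.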
For the variant GUUCCGUUGGCGUAAUGGUAACGCGUCUCCCUCCUAAGCAGAAGACUGGCGGUUCGAGUCCCGUACGGAACG [G39C C49G G50C], the yeast fitness is at most 0.5. Then GUUCCGUUGGCGUAAUGGUAACGCGUCUCCCUCCUAAGCAGAAGACUGCGGAUUCGAGUCCCGUACGGAACG [G39C G52A], with 0.76. Then GUUCCGUUGGCGUAAUGGUAACGCGUCUCCCUCCUAAGGCGAAGACUGCGGGUUCGAGUCCCGUACGGAACG [A40C], with 1; and GUUCCGUUGGCGUAAUGGUAACGCGUCUCCCUCCUAAGAAGUAGACUGCGGGUUCGAGUCCCGUACGGAACG [G39A A42U], with 0.767; and GUUCCGUUGGCGUAAUGGUAACGCGUCUCCCUCCUAAUGAGAAGACUACGGGUUCGAGUCCCGUACGGAUCG [G38U G48A A70U], with 0.652. Then GUUCCGUUGGCGUAAUGGUAACGCGUCUCCCUCCUAAGAAGAAGACUGCGGGUCCGAGUCCCGUACGGAACG [G39A U54C], with 0.945; and GUUCCGUUGGCGUAAUGGUAACGCGUCUCCCUCCUAAGGCGAAGACUGCGGGUUAGAGUCCCGUACGGAACG [A40C C55A], with 0.556. For the variant GUUCCGUUGGCGUAAUGGUAACGCGUCUCCCUCCUAAGGCGGAGACCGCGGGUUAGAGUCCCGUACGGAACG [A40C A42G U47C C55A], the yeast fitness was 0.587. Consider GUUCCGUUGGCGUAAUGGUAACGCGUCUCCCUCCUAAGAAGAAGCCUGCGGGUUCGAGUCCCGUACGGAACG [G39A A45C], for which the yeast fitness amounted to 1.03. Take GUUCCGUUGGCGUAAUGGUAACGCGUCUCCCUCCUAAGAAGAAGACUGCGGGUUCGAGUCCCAUACGGAACG [G39A G63A]: the yeast fitness is 0.945. For the variant GUUCCGUUGGCGUAAUGGUAACGCGUCUCCCUCCUAAGAAGACGACUGCGGGUUCGAGUCCCGUACGGAACG [G39A A43C], the yeast fitness is 0.796. Next, GUUCCGUUGGCGUAAUGGUAACGCGUCUCCCUCCUAAGCAGAAGACUGCGGGUUCGAGAGCCGUACGGAACG [G39C U59A C60G]: 0.541; GUUCCGUUGGCGUAAUGGUAACGCGUCUCCCUCCUAAGGCGAAGACUGCGGGUUCGAGUCCCGUACGGAUCG [A40C A70U]: 0.797.

As to GUUCCGUUGGCGUAAUGGUAACGCGUCUCCCUCCUAAGAAGAAGACAGUGGGUACGAGUCCCGUACGGAACG [G39A U47A C49U U54A], the yeast fitness is at most 0.5. Next, GUUCCGUUGGCGUAAUGGUAACGCGUCUCCCUCCUAAGCAGAAGACUGCGGGCUCGAGUCCCGUACGGAACG [G39C U53C]: 0.747; GUUCCGUUGGCGUAAUGGUAACGCGUCUCCCUCCUAAGAAGAAGACUGCGGAUUCGAGUCCCGUACGGAACG [G39A G52A]: 0.759.

For GUUCCGUUGGCGUAAUGGUAACGCGUCUCCCUCCUAACGAGAAGACUGCGGGUUCGAGUUCCGUAGGGAACG [G38C C60U C66G], the yeast fitness is at most 0.5.

Consider GUUCCGUUGGCGUAAUGGUAACGCGUCUCCCUCCUAAGAAGAAGAAUGCGGGUUCGAGUGUCGUACGGAACG [G39A C46A C60G C61U], for which the yeast fitness stood at 0.512. Then GUUCCGUUGGCGUAAUGGUAACGCGUCUCCCUCCUAAGAAGAAGACUGCAGGUUCGAGUCCCGUAUGGAACG [G39A G50A C66U], with at most 0.5; and GUUCCGUUGGCGUAAUGGUAACGCGUCUCCCUCCUAAGCAGGAGACUGCGGGUUCGAGUCCCGUACGGAACG [G39C A42G], with 0.653. Next, GUUCCGUUGGCGUAAUGGUAACGCGUCUCCCUCCUAAGAAGAAGACUGCGGGUUCGAGUCCCGUACAGAACG [G39A G67A]: 0.769; GUUCCGUUGGCGUAAUGGUAACGCGUCUCCCUCCUAACGAGAAGACUGCGGGUUCGAGUCCCGUACGGUUCG [G38C A69U A70U]: at most 0.5.

As for GUUCCGUUGGCGUAAUGGUAACGCGUCUCCCUCCUAAGCAGAAGACUGCGGGUUAGAGUCCCGUACGGAACG [G39C C55A], the yeast fitness was found to be 0.643. Consider GUUCCGUUGGCGUAAUGGUAACGCGUCUCCCUCCUAAGCAGAGCUCUGGGGGUUCGAGUCCCGUACCGAACG [G39C A43G G44C A45U C49G G67C], for which the yeast fitness is 0.558. On to GUUCCGUUGGCGUAAUGGUAACGCGUCUCCCUCCUAACGAGAAGAAUGCGGGUUCGAGUCCGGUAUGGAACG [G38C C46A C62G C66U], for which the yeast fitness is at most 0.5. As to GUUCCGUUGGCGUAAUGGUAACGCGUCUCCCUCCUAAGAAGAAGACUGCGGGUUCGAGUCCCGUUCGGAACG [G39A A65U], the yeast fitness was 0.791.

GUUCCGUUGGCGUAAUGGUAACGCGUCUCCCUCCUAAGAAGAAGACUGCGAGAUCGAGUCCCCUACGGAACG [G39A G51A U53A G63C]: the yeast fitness was at most 0.5. Take GUUCCGUUGGCGUAAUGGUAACGCGUCUCCCUCCUAAGUAGAGGACUGCGGGUUCGAGUCCCGUACGGAACG [G39U A43G]: the yeast fitness was 0.811. Consider GUUCCGUUGGCGUAAUGGUAACGCGUCUCCCUCCUAACGAGAAGACUGCAGAUUUGAGUCCCGUACGGAACG [G38C G50A G52A C55U], for which the yeast fitness was at most 0.5. Next, GUUCCGUUGGCGUAAUGGUAACGCGUCUCCCUCCUAAGAAGAAGACUGUGGGUUCGAGUCCCGUACGGAACG [G39A C49U]: 0.842. Then GUUCCGUUGGCGUAAUGGUAACGCGUCUCCCUCCUAACGAGAAGACUGCGGGUUCGGGUCCCGUACGGAACG [G38C A57G], with 0.617; and GUUCCGUUGGCGUAAUGGUAACGCGUCUCCCUCCUAAGCAGAAGACCGCGGGUUCGCGUCACGCACGGAACG [G39C U47C A57C C61A U64C], with at most 0.5. Take GUUCCGUUGGCGUAAUGGUAACGCGUCUCCCUCCUAAGAAGAAAACUGCAGGUUCGAGUCCCCUACGGAACG [G39A G44A G50A G63C]: the yeast fitness is at most 0.5.

In the case of GUUCCGUUGGCGUAAUGGUAACGCGUCUCCCUCCUAAGCAGUAGACUGCGGGUUCGAGUGCUGUACCGAACG [G39C A42U C60G C62U G67C], the yeast fitness is at most 0.5. With GUUCCGUUGGCGUAAUGGUAACGCGUCUCCCUCCUAACGAGAAGACUGCGGGUUCGAGUCCUGUGCGGAACG [G38C C62U A65G], the yeast fitness was 0.502. Then GUUCCGUUGGCGUAAUGGUAACGCGUCUCCCUCCUAAGGCGUCGACUACGGGUUCGAGUCCCGUACGGAACG [A40C A42U A43C G48A], with 0.55; and GUUCCGUUGGCGUAAUGGUAACGCGUCUCCCUCCUAACGAGAAGACUGCGGGUCCGAGUCCCGUACGGAACG [G38C U54C], with 0.82.
